# Screens from PubChem.
# Compounds with a hit are over-represented: about 2.9% of the library has one in this group of screens.
# HSP90 refold inh = HSP90 refolding inhibition in rabbit reticulocyte lysate; luciferase refolding luminescence, 3 h; inhibition, % at 5.6 µM; 0.91% of 290,000 active;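 active = inhibition above the screen-wide mean plus 3 SD, computed separately per campaign, cut at about 16% in these data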;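 also: 0% = DMSO wells and 100% = 60 µM geldanamycin wells; inhibitors lower the luminescence because luciferase stays unfolded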
# SENP8 block-1 = SENP8 (human) protease inhibition. Q96LD8. recombinant SENP8, Nedd8 substrate fluorescence. inhibition, % at 20 µM. 0.64% of 360,000 active. AID 602440; in the data active = inhibition mostly above about 40%, no sharp cut-off; inactive = mostly below about 27%
# Target sequence (Q96LD8 whole entry, looked up): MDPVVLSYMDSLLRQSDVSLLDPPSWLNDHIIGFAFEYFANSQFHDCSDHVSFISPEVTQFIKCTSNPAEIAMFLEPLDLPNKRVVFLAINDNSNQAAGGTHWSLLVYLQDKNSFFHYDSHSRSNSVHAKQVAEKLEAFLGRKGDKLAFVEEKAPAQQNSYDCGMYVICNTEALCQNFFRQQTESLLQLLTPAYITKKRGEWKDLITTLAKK
# SENP8 block-2 = inhibitors of human SENP8 protease | 1.2% of 330,000 active | purified SENP8, Z-RLRGG-aminoluciferin cleavage, luminescence | AID 2540 | inhibition, % at 10 µM; in the data active = inhibition above about 50%
# SENP6 block = blocks the human protease SENP6; Recombinant SENP6 catalytic domain, aminoluciferin luminescence; 1.8% of 330,000 active; inhibition, % at 10 µM;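 active = inhibition above about 50% at the single tested dose, limit read from the data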;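 also: plate controls were DMSO wells with enzyme for no effect and DMSO wells lacking enzyme for full effect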
# SENP1 FRET inh = SENP1 (human) catalytic domain inhibition. inhibition, % at 10 µM. recombinant SENP1 catalytic domain, CyPet-SUMO1-YPet FRET cleavage. Q9P0U3. 0.21% of 360,000 active;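 active = inhibition at least 30% at 10 µM, raw YFP signal under a set limit, fluorescence ratio 0.5 to 1.5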;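 also: 0% = enzyme with DMSO and 100% = no enzyme wells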
#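 Material: hSENP1 catalytic domain, recombinant; medium: Tris pH 8 with BME, BSA, NP40 and catalase; compound: single concentration of 10 µM compound, 0.5% DMSO final; technique: FRET read of cyan and yellow fluorescence; timing: 50 min enzyme reaction, room temperature, light-protected; reagent: SFCypet-SUMO1-SFYpet substrate at 25 nM; control set: no-enzyme low, enzyme-DMSO high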
# SENP7 block = inhibitors of human SENP7 protease | Q9BQF6 | recombinant SENP7, Z-RLRGG-aminoluciferin luminescence, 40 min | inhibition, % at 5 µM | 1.5% of 330,000 active | AID 434973;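 active = inhibition above about 50% at the single test dose, limit read from the data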;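 also: plate controls were DMSO with enzyme for no effect and no enzyme buffer wells for full effect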
# SENP8 confirm = human SENP8 inhibition, confirmed; shares compounds with SENP7 block; Recombinant SENP8, Z-RLRGG-aminoluciferin luminescence, 60 min; inhibition, % at 12.5 µM; 40% of 6,200 active;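 active = mean inhibition across replicates above about 50%, limit read from the data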
# SENP6 conf = human SENP6 inhibition, confirmed | 58% of 6,200 active | inhibition, % at 12.5 µM | recombinant SENP6, Z-RLRGG-aminoluciferin luminescence | AID 488915 | shares compounds with SENP7 block
# SENP7 conf = human SENP7 inhibition, confirmed | shares compounds with SENP7 block | recombinant SENP7, Z-RLRGG-aminoluciferin luminescence, 40 min | inhibition, % at 12.5 µM | 69% of 6,200 active
# Casp3 SENP sel = caspase-3 inhibition (SENP selectivity assay); 60% of 6,200 active; shares compounds with SENP7 block; inhibition, % at 12.5 µM; AID 488918; purified caspase-3, Z-DEVD-aminoluciferin luminescence, 60 min;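 active = mean inhibition above about 50%, limit read from the data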;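 also: plate controls were enzyme with DMSO for no effect and wells without caspase-3 for full effect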
# Target sequence (P42574 28-227 limits assumed): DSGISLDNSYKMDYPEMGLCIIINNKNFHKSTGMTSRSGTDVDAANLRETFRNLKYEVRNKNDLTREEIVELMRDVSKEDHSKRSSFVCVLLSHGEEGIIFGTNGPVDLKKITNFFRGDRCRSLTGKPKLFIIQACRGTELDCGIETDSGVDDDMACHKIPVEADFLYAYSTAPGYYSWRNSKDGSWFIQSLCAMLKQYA
# SENP luc ctr = interferes with luciferase luminescence in SENP counter-screen; shares compounds with SENP7 block; 39% of 6,200 active; Pre-incubated SENP8/Z-RLRGG-aminoluciferin, luciferase luminescence interference; inhibition, % at 12.5 µM;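 active = mean inhibition above about 50% when retested at one dose, limit read from the data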;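 also: plate controls were DMSO wells with completed reaction for no effect and substrate without enzyme for full effect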
# Numbers without * were called inactive; . = not tested or not shown.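 The calls were made as follows, unless noted: active = mean inhibition above about 50% in the one-dose retest (limit read from the data); inactive = the rest.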
SMILES,HSP90 refold inh,SENP8 block-1,SENP8 block-2,SENP6 block,SENP1 FRET inh,SENP7 block,SENP8 confirm,SENP6 conf,SENP7 conf,Casp3 SENP sel,SENP luc ctr
CCOc1ccc(/C=C2\SC(=S)N(CCC(=O)O)C2=O)cc1,7,16,97*,99*,-25,60*,97*,100*,103*,49,92*
COc1ccc([C@H]2C[C@@H](O)[C@H](n3cc(COC(=O)c4ccccc4)nn3)CN2C(=O)c2cccs2)cc1,.,0,.,.,-1,.,.,.,.,.,.
Cc1ccc(-n2[nH]c(C)c(C=Nc3ccc(S(=O)(=O)Nc4nccs4)cc3)c2=O)cc1C,-3,29,2,14,4,0,.,.,.,.,.
Cc1ccc(NC(=O)COc2cccc(/C=C3\SC(=S)N(CCC(=O)O)C3=O)c2)cc1Cl,0,33,47,66*,2,-1,13,42,61*,21,2
O=C(Nc1ccc(C(=O)N2CCOCC2)cc1)Nc1cccc(Cl)c1,-1,-3,40,69*,1,57*,60*,58*,85*,61*,63*
Cc1ccc(/C=C2\SC(=S)N(CCCC(=O)N3CCOCC3)C2=O)cc1,6,11,84*,84*,1,84*,90*,89*,97*,72*,75*
C=CCn1c(SCC(=O)NCC2CCCO2)nc2c([nH]c3ccccc32)c1=O (stereo not drawn),2,-31,-13,-9,0,-12,.,.,.,.,.
CCN(CC)CCCNC1=C(Cl)C(=O)c2ccccc2C1=O,3,47*,22,75*,-1,11,41,67*,21,55*,3
CCC(C)[C@H](NC(=O)N1CC(=O)Nc2ccccc21)C(=O)N[C@@H](C(=O)O)c1ccccc1 (stereo partly drawn),6,-4,3,-11,-17,-8,.,.,.,.,.
COc1ccc(C(=O)Nc2cc(OC)cc(OC)c2)cc1,1,15,81*,87*,3,89*,86*,83*,96*,88*,83*
CCCN1C(=O)c2ccc(C(=O)Nc3ccccc3C(=O)O)cc2C1=O,1,18,79*,89*,0,16,86*,85*,97*,44,89*
C#CCOCCOCCOCCNc1nc(N2CCN(C(=O)[C@H](CCCCN)n3cc([C@@H](N)[C@H](C)CC)nn3)CC2)nc(N2CCN(C(=O)[C@H](CCC(=O)O)n3cc([C@@H](N)CCSC)nn3)CC2)n1,.,6,-1,-4,-2,-2,.,.,.,.,.
COc1cccc(NC(=O)c2ccc3nc(C)sc3c2)c1,-8,16,72*,91*,1,89*,80*,81*,95*,87*,84*
O=C(c1ccc2c3n(nc2c1)-c1ccccc1CO3)N1CCOCC1,.,-107,87*,93*,-1,95*,93*,93*,101*,98*,92*
CCCN1C(=O)/C(=C2/C=Cc3ccccc3N2CC)SC1=S,4,28,-5,1,9,1,.,.,.,.,.
Clc1cccc(-c2nc(-c3ccc(-c4nn[nH]n4)cc3)no2)c1,.,14,95*,99*,0,79*,97*,97*,100*,83*,89*
O=C(O)c1ccc(COc2ccc(Cl)cc2)o1,0,16,80*,79*,-1,82*,91*,90*,97*,32,89*
CC(C)OCCCNC1=C(Cl)C(=O)c2ccccc2C1=O,6,68*,22,62*,2,17,25,51*,15,18,15
Cc1ccc(NC(=O)CCc2c(C)nn(-c3ccc(N4CCCCC4)nn3)c2C)cc1F,-1,-42,38,56*,3,31,61*,53*,77*,38,10
CC(=O)NCCCc1nc2ccccc2n1Cc1ccccc1F,-8,12,-7,-14,1,55*,9,8,-2,2,0
COCCNc1nc2c(c(=O)[nH]c(=O)n2C)n1CCCc1ccccc1,-4,9,-5,-15,0,11,.,.,.,.,.
Cc1cc(C)c(-c2nc3ccccc3s2)[nH]1,6,-326,59*,19,-19,4,81*,90*,99*,76*,70*
O=C(Nc1ccc(Oc2ccccc2)cc1)c1ccc2sc([C@H]3C[C@H](O)[C@@H](CO)O3)nc2c1,.,-12,.,.,-12,.,.,.,.,.,.
COc1ccc(/C=C2\CCC(C3CCCC3)C2=O)cc1 (stereo not drawn),-4,13,77*,54*,3,90*,45,49,50,69*,11
CC[C@H](C)[C@H]1O[C@]2(CC[C@@H]1C)C[C@@H]1C[C@@H](CC=C(C)[C@@H](O[C@H]3C[C@H](OC)[C@@H](O[C@H]4C[C@H](OC)[C@@H](O)[C@H](C)O4)[C@H](C)O3)[C@@H](C)C=CC=C3CO[C@@H]4[C@H](O)C(C)=C[C@@H](C(=O)O1)[C@]34O)O2,.,-126,-7,-12,-29,-5,.,.,.,.,.
SMILES,HSP90 refold inh,SENP8 block-1,SENP8 block-2,SENP6 block,SENP1 FRET inh,SENP7 block,SENP8 confirm,SENP6 conf,SENP7 conf,Casp3 SENP sel,SENP luc ctr
COc1ccc(/C=N/n2c(C)nc3ccccc3c2=O)cc1,0,11,-1,-26,0,-7,.,.,.,.,.
O=C(/C=C/Nc1ccc(Nc2ccccc2)cc1)c1cccs1,2,16,.,.,58,.,.,.,.,.,.
COc1cc(C=Cc2nnc3c4ccccc4cnn23)cc(OC)c1OC,.,-113,.,.,1,.,.,.,.,.,.
c1cc2c(cc1C1=NNC(=NC3CC3)SC1)OCCO2,76*,7,96*,97*,2,97*,98*,99*,102*,98*,96*
COc1cc(O)cc2cc3c(c(O)c12)C(=O)CC(C)(O)O3 (stereo not drawn),.,11,21,58*,-56,13,2,9,17,24,30
COC(=O)c1c(NC(=O)c2cccs2)sc2c1CCC(C)C2 (stereo not drawn),0,-396,-7,-4,0,-4,.,.,.,.,.
COc1ccc(/C=C2\SC(=S)N(CCC(=O)Nc3ccc(O)cc3)C2=O)cc1,1,17,9,-3,-10,-6,.,.,.,.,.
CNC(=O)c1ccsc1NC(=O)c1ccc2c(c1)CCCC2,-7,-200,38,59*,-3,54*,60*,60*,82*,32,22
Cc1ccc(CCNC(=O)c2coc3nc4ccccc4nc23)cc1,2,-493,-8,3,10,-5,.,.,.,.,.
COc1ccc(S(=O)(=O)N(C)C[C@H]2Oc3c(NC(=O)NC(C)C)cccc3C(=O)N([C@H](C)CO)C[C@@H]2C)cc1,.,6,2,5,2,12,.,.,.,.,.
